Experimental data pooled from the literature.
Compare with care: the assays were run in different laboratories.
Target: Serine/threonine-protein kinase WNK3 (WNK3, Homo sapiens, UniProt Q9BYP7)

`CN1CC(Oc2cnc(C#N)cc2-c2ccn3nc(NC(=O)C4CC4)cc3c2)C1` has an inhibition of -5% (enzyme activity, inhibitor; 1 µM).
`CNC(=O)c1cc(Oc2ccc(NC(=O)Nc3ccc(Cl)c(C(F)(F)F)c3)cc2)ccn1` gave an inhibition of -6% (enzyme activity, inhibitor; 0.3 µM).
`CCN(CC)c1ccc(C2=NNC(=O)CC2C)cc1[N+](=O)[O-]` (centres unmarked) gave a remaining activity of 105% (enzyme activity, inhibitor; 10 µM).
The inhibition of `Cc1ccc(Nc2nccc(N(C)c3ccc4c(C)n(C)nc4c3)n2)cc1S(N)(=O)=O` is reported as -4% (enzyme activity, inhibitor; 0.3 µM).
`O=C(NCCCC1CCCCC1)c1ccc(CNC(=O)c2cnn(-c3ccccc3)c2C(F)(F)F)cc1` gave a remaining binding of 100% (cell-free assay, competition with immobilised ligand; 0.1 µM).
With `Nc1ncnc2occ(-c3ccc(NC(=O)Nc4cc(C(F)(F)F)ccc4F)cc3)c12` the remaining signal was 58% (cell-free assay, inhibitor; 20 µM).
`CCN(CC)CCNC(=O)c1c(C)[nH]c(/C=C2\C(=O)Nc3ccc(F)cc32)c1C` gave an inhibition of -4% (enzyme activity, inhibitor; 0.3 µM).
For `CC(C)(O)c1cncc(-c2nc3ccc(F)cc3n2C2CC2)c1`, the remaining binding was 100% (cell-free assay, competition with immobilised ligand; 1 µM).
For `COc1cc(Cl)c(C(=O)N[C@@H](CN[C@H]2CC[C@@H](N)CC2)Cc2ccc(C#N)cc2)cc1-c1ccc(CN[C@H](C)c2ccc(C)cc2)o1`, the remaining activity was 99% (enzyme activity, inhibitor; 1 µM).
`O=C1NC(=O)c2cc(Nc3ccc(F)cc3)c(Nc3ccc(F)cc3)cc21` has a remaining signal of 92.7% (cell-free assay; 0.5 µM).
The remaining binding of `FC(F)(F)c1ccc2c(c1)nc(-c1cccnc1)n2C1CC1` is reported as 100% (cell-free assay, competition with immobilised ligand; 1 µM).
With `Cc1ccc(NC(=O)c2ccc(C)c(C(F)(F)F)c2)cc1C#Cc1nn(C2CCC(O)CC2)c2ncnc(N)c12` (centres unmarked) the remaining signal was 39% (cell-free assay; 10 µM).
The remaining binding of `O=c1nc(-c2ccccn2)sc2ccccc12` is reported as 100% (binding, competition with immobilised ligand; 1 µM).
The remaining activity of `O=C(Nc1cnn(-c2csc(C(=O)NC3COC3)c2)c1)Nc1c(F)cccc1Cl` is reported as 91.8% (enzyme activity, inhibitor; 5 µM).
For `CCCOc1ccc([C@H]2[C@H](C(=O)O)[C@@H](c3ccc4c(c3)OCO4)CN2CC(=O)Nc2c(CC)cccc2CC)cc1`, the remaining binding was 90% (cell-free assay, competition with immobilised ligand; 1 µM).
`CC(C)(C)c1nc2c(s1)c1nc(N)ncc1c1ccc(NS(=O)(=O)c3c(F)cccc3F)c(F)c12` gave a remaining activity of 91% (enzyme activity, inhibitor, radiometric; 1 µM).
For `N#CCCc1ccc2c(c1)-c1[nH]c3ccc([N+](=O)[O-])cc3c1CC(=O)N2`, the remaining signal was 96.5% (cell-free assay; 0.5 µM).
